From ChEMBL document CHEMBL3112454, “Discovery and SAR study of hydroxyacetophenone derivatives as potent, non-steroidal farnesoid X receptor (FXR) antagonists” (Bioorg Med Chem, 2014)

Biological target: T1, Bile acid receptor (Homo sapiens) (UniProt Q96RI1)
T1 sequence (whole entry): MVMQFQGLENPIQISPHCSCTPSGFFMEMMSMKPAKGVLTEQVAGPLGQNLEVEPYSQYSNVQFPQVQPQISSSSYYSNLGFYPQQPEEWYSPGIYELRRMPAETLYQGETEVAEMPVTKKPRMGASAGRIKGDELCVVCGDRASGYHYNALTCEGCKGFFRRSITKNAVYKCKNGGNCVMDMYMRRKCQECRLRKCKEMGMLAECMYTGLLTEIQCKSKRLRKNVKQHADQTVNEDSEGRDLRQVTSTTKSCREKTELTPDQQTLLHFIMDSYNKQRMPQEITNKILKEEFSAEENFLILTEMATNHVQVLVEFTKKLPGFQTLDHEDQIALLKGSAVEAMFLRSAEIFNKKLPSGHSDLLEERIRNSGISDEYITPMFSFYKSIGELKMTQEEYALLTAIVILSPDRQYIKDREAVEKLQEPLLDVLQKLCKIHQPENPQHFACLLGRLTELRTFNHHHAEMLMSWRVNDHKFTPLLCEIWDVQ
Assay: Ratio of guggulsterone IC50 to compound IC50 for GST-tagged FXRalpha LBD (unknown origin) assessed as inhibition of CDCA-induced bio-SRC-1 recruitment after 30 mins by fluorescence based HTRF assay

Ratio IC50	SMILES
100	CCc1cc(C(C)=O)c(OCc2ccccc2)cc1OCCCCCC(C)(C)c1nnn[nH]1

Biological target: T2, Bile acid receptor (Homo sapiens, UniProt Q96RI1)
T2 sequence (Q96RI1 whole entry): T1 sequence (whole entry)
Assay: Antagonist activity at GST-tagged FXRalpha LBD (unknown origin) assessed as inhibition of CDCA-induced bio-SRC-1 recruitment after 30 mins by fluorescence based HTRF assay
How it was run: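 HTRF coactivator-recruitment assay: 10 nM GST-FXRα LBD with 100 nM biotinylated SRC-1 peptide, with CDCA as agonist present. Compounds were tested at a single concentration or a concentration series, incubated 30 min at room temperature, then fluorescence read. Values are mean SD of triplicate measurements.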

SMILES	IC50 [µM]
CCc1cc(C(=O)C(C)C)c(O)cc1OCCCCCC(C)(C)c1nnn[nH]1	8.6
CCCCc1cc(C(C)=O)c(OCc2ccccc2)cc1OCCCCCC(C)(C)c1nnn[nH]1	7.8
CCCCCCC(=O)c1cc(CC)c(OCCCCCC(C)(C)c2nnn[nH]2)cc1O	8.4
CCCCc1cc(CC)c(O)cc1OCCCCCC(C)(C)c1nnn[nH]1	8.7
CCC(=O)c1cc(CC)c(OCCCCCC(C)(C)c2nnn[nH]2)cc1O	8.5
CCCc1cc(C(C)=O)c(O)cc1OCCCCCC(C)(C)c1nnn[nH]1	25.2
CCc1cc(C(C)=O)c(O)cc1OCCCCCC(C)(C)C(=O)O	> 100
CC(=O)c1cc(CC(C)C)c(OCCCCCC(C)(C)c2nnn[nH]2)cc1O	5.8
CCc1cc(C(C)=O)c(O)cc1OCCCCCC(C)(C)c1nn[nH]n1 [LY-255283]	35.2

The next compounds have a lower IC50 than those just listed; values first:

IC50 [µM]	SMILES
5.5	CCc1cc(C(C)=O)c(OC)cc1OCCCCCC(C)(C)c1nnn[nH]1
5.4	CCCCC(=O)c1cc(CC)c(OCCCCCC(C)(C)c2nnn[nH]2)cc1O
3.5	CCc1cc(CC)c(OCc2ccccc2)cc1OCCCCCC(C)(C)c1nnn[nH]1
3.3	CCc1cc(C(C)=O)c(OC2CCCC2)cc1OCCCCCC(C)(C)c1nnn[nH]1
3.2	CCCCCCc1cc(C(C)=O)c(O)cc1OCCCCCC(C)(C)c1nnn[nH]1
3.1	CCc1cc(C(=O)c2ccccc2)c(O)cc1OCCCCCC(C)(C)c1nnn[nH]1
3.1	CCc1cc(CC)c(OCCCCCC(C)(C)c2nn[nH]n2)cc1O
2.9	CCc1cc(C(C)=O)c(OCC2CCCCC2)cc1OCCCCCC(C)(C)c1nnn[nH]1
1.7	CCc1cc(C(C)=O)c(OC(C)c2ccccc2)cc1OCCCCCC(C)(C)c1nnn[nH]1 (configuration not stated)
1.5	CCCCc1cc(C(C)=O)c(O)cc1OCCCCCC(C)(C)c1nnn[nH]1
1.2	CCc1cc(C(C)=O)c(OCc2cccc(C)c2)cc1OCCCCCC(C)(C)c1nnn[nH]1
1.1	CCc1cc(C(C)=O)c(OCc2ccccc2)cc1OCCCCCC(C)(C)c1nnn[nH]1
